# Experimental data as given in ChEMBL document CHEMBL4265981, “Design, synthesis, and biological evaluation of novel pan agonists of FFA1, PPARγ and PPARδ” (Eur J Med Chem, 2018).
# Key:
# [1] = target: T1, Peroxisome proliferator-activated receptor gamma (Homo sapiens, UniProt P37231); test: Agonist activity at human GAL4 fused PPARgamma-LBD expressed in HEK293 cells after 18 hrs by luciferase reporter gene assay; assay type: cell-based
# T1 sequence (P37231 whole entry): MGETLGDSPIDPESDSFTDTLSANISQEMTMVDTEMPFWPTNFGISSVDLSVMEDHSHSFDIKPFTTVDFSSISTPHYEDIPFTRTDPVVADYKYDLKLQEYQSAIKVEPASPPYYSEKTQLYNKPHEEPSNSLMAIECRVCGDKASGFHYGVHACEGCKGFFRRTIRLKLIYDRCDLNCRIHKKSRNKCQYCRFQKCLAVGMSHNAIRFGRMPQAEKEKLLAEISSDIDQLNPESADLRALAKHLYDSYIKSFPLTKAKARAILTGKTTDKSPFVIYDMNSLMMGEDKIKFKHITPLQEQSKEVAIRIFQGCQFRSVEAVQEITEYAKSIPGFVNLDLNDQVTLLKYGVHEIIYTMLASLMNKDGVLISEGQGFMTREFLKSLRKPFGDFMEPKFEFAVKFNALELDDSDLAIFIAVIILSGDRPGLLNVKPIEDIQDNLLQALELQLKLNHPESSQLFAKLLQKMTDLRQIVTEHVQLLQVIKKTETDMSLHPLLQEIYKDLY
# Summary of the method: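 HEK293 cells plated 1 day ahead in antibiotic-free DMEM, transiently transfected with pBIND-PPARγ plus pG5Luc reporter (25 ng/well each). After 24 h, compounds added at various concentrations for 18 h. Dual firefly/renilla luciferase read-out, firefly normalized to renilla. % activation scaled between no-compound control and reference agonist; EC50 is the mean of three determinations.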
# [2] = target: T2, Peroxisome proliferator-activated receptor alpha (Homo sapiens, UniProt Q07869); test: Agonist activity at human GAL4 fused PPARalpha-LBD expressed in human HepG2 cells after 18 hrs by luciferase reporter gene assay; assay type: cell-based
# T2 sequence (Q07869 whole entry): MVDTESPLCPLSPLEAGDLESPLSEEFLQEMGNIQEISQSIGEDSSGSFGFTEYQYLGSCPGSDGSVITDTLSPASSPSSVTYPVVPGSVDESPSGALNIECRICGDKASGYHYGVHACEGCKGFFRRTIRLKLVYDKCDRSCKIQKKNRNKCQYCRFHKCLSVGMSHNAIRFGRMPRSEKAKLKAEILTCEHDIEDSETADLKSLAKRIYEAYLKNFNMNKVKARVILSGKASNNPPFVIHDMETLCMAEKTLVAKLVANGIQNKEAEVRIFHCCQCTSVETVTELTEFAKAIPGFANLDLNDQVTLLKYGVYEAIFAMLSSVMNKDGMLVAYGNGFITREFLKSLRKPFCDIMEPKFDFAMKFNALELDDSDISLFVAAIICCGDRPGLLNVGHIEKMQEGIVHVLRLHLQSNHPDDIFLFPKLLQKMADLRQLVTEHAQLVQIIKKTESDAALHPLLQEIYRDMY
# Summary of the method: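 HepG2 cells plated 1 day ahead in antibiotic-free MEM, then run by the same GAL4 protocol: pBIND-PPAR construct plus pG5Luc reporter transfection, 18 h compound exposure at various concentrations. Firefly/renilla luciferase ratio scaled between no-compound and reference-agonist controls. EC50 is the mean of three determinations.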
# [3] = target: T3, Peroxisome proliferator-activated receptor delta (Homo sapiens, UniProt Q03181); test: Agonist activity at human GAL4 fused PPARdelta-LBD expressed in HEK293 cells after 18 hrs by luciferase reporter gene assay; assay type: cell-based
# T3 sequence (Q03181 whole entry): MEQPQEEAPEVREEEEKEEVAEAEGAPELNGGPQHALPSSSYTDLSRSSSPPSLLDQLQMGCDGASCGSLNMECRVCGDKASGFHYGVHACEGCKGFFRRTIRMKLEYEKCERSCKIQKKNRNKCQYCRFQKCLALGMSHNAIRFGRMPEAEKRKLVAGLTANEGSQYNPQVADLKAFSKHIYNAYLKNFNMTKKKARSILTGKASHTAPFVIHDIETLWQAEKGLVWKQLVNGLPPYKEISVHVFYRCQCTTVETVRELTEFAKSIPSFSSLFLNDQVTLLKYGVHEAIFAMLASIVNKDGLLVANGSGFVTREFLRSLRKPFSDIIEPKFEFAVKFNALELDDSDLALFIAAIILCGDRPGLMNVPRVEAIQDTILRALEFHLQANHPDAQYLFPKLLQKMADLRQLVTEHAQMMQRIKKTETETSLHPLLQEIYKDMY
# [4] = target: T4, Free fatty acid receptor 1 (Homo sapiens, UniProt O14842); test: Agonist activity at human FFA1 expressed in CHO cells assessed as increase in intracellular Ca2+ flux after 1 hr by Fluo4-AM dye based FLIPR assay; assay type: functional, cell-based
# Summary of the method: (§1)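 CHO cells stably expressing human FFA1, seeded 16 h at 37 °C, washed with HBSS, then loaded 1 h at 37 °C with Fluo 4-AM (2.5 μg/mL), 2.5 mmol/L probenecid and 0.1% fatty acid-free BSA. Intracellular Ca2+ flux read by FLIPR after compound addition at various concentrations.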
# [5] = target: T4, Free fatty acid receptor 1; test: Agonist activity at FFA1 (unknown origin); assay type: functional; summary of the method: as §1
# [6] = system: Mus musculus; test: Hypoglycemic activity in ob/ob mouse assessed as decrease in blood glucose AUC (0 to 120 mins) at 100 mg/kg, po bid administered via gavage for 5 days starting at 30 mins prior to glucose load by OGTT relative to control; assay type: functional; set-up: scale not given: the % may be the effect or the level left
# Summary of the method: (§2)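 Male ob/ob mice, six weeks old, acclimatized 1 week. Dosed by gavage twice daily for 5 days with 100 or 40 mg/kg, or with 0.5% methylcellulose vehicle. OGTT on days 0 and 5: overnight fast, dose, then oral glucose 3 g/kg 30 min later. Tail-tip blood glucose by strip at −30, 0, 15, 30, 60 and 120 min. n = 6/group, mean ± SD, Student's t test.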
# [7] = system: Mus musculus; test: Hypoglycemic activity in ob/ob mouse assessed as decrease in blood glucose AUC (0 to 120 mins) at 100 mg/kg, po bid administered via gavage 30 mins prior to glucose load by OGTT relative to control; assay type: functional; set-up: scale not given: the % may be the effect or the level left; summary of the method: as §2
# [8] = system: Mus musculus; test: Hypoglycemic activity in ICR mouse assessed as decrease in blood glucose AUC (0 to 120 mins) at 30 mg/kg, po administered 30 mins prior to glucose load by OGTT relative to control; assay type: functional; set-up: scale not given: the % may be the effect or the level left
# Summary of the method: (§3)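 Male ICR mice (18–22 g), acclimatized 1 week. Single oral dose (10, 30, 100 or 20 mg/kg) in 0.5% carboxymethylcellulose/methylcellulose vehicle, given 30 min before an oral glucose load of 3 g/kg. Blood glucose measured by test strip at −30, 0, 15, 30, 60 and 120 min. AUC0–120 min compared with vehicle.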
# [9] = system: Mus musculus; test: Hypoglycemic activity in ICR mouse assessed as decrease in blood glucose AUC (0 to 120 mins) at 100 mg/kg, po administered 30 mins prior to glucose load by OGTT relative to control; assay type: functional; set-up: scale not given: the % may be the effect or the level left; summary of the method: as §3
# [10] = system: Mus musculus; test: Hypoglycemic activity in ICR mouse assessed as decrease in plasma glucose level administered orally 30 mins prior to glucose load and measured after 120 mins by OGTT; assay type: functional, organism-based; summary of the method: as §3
# [11] = system: Mus musculus; test: Hypoglycemic activity in ICR mouse assessed as decrease in blood glucose AUC (0 to 120 mins) at 10 mg/kg, po administered 30 mins prior to glucose load by OGTT relative to control; assay type: functional; set-up: scale not given: the % may be the effect or the level left; summary of the method: as §3
# [12] = system: Mus musculus; test: Hypoglycemic activity in ob/ob mouse assessed as decrease in blood glucose AUC (0 to 120 mins) at 40 mg/kg, po bid administered via gavage 30 mins prior to glucose load by OGTT relative to control; assay type: functional; set-up: scale not given: the % may be the effect or the level left; summary of the method: as §2
# [13] = system: Mus musculus; test: Hypoglycemic activity in ICR mouse assessed as decrease in blood glucose AUC (0 to 120 mins) at 20 mg/kg, po administered 30 mins prior to glucose load by OGTT relative to control; assay type: functional; set-up: scale not given: the % may be the effect or the level left; summary of the method: as §3
# [14] = system: Mus musculus; test: Hypoglycemic activity in ob/ob mouse assessed as decrease in blood glucose AUC (0 to 120 mins) at 40 mg/kg, po bid administered via gavage for 5 days starting at 30 mins prior to glucose load by OGTT relative to control; assay type: functional; set-up: scale not given: the % may be the effect or the level left; summary of the method: as §2
# T4 sequence (O14842 whole entry): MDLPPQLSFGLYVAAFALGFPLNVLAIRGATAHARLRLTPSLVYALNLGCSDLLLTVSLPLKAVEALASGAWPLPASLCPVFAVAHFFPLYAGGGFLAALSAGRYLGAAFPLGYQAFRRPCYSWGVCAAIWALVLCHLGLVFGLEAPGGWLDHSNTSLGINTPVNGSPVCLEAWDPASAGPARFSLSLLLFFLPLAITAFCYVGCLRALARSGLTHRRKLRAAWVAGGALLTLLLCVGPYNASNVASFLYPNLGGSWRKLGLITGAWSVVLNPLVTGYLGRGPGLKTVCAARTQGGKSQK
SMILES,EC50 [1] [µM],EC50 [2] [µM],EC50 [3] [µM],EC50 [4] [µM],other results
O=C(O)COc1ccc(OCCCOc2cccc(Cl)c2)cc1F,3.17,> 10,3.35,8.45,
[2H]C([2H])(Cc1ccc(OCCCOc2cccc(Cl)c2)cc1)C(=O)O,1.92,> 10,4.56,3.28,
O=C(O)CS(=O)(=O)c1ccc(OCCCOc2cccc(Cl)c2)cc1,> 10,> 10,> 10,> 10,
Cc1ccccc1OCCCOc1ccc2c(c1)OCC2CC(=O)O (stereo unspecified),2.02,> 10,1.93,> 10,
O=C(O)CC1COc2cc(OCCCOc3ccc(-c4ccccc4)cc3)ccc21 (stereo unspecified),2.97,7.31,1.98,4.26,
CC(C)(C)c1cccc(OCCCOc2ccc3c(c2)OCC3CC(=O)O)c1 (stereo unspecified),1.75,> 10,4.84,3.02,
O=C(O)CC1COc2cc(OCCCOc3cccc(-c4ccccc4)c3)ccc21 (stereo unspecified),1.85,> 10,5.49,2.76,
O=C(O)CC1COc2cc(OCCCOc3cccc(Cl)c3)ccc21 (stereo unspecified),1.69,> 10,2.16,3.07,
CC#C[C@@H](CC(=O)O)c1ccc(OCCCOc2cccc(Cl)c2)cc1,,,,,EC50 [5]: 0.01 µM
O=C(O)CC1COc2cc(OCCCOc3ccccc3F)ccc21 (stereo unspecified),2.67,> 10,2.09,> 10,
O=C(O)CC1COc2cc(OCCCOc3ccccc3)ccc21 (stereo unspecified),5.26,> 10,3.26,> 10,
O=C(O)CC1COc2cc(OCCOc3ccccc3)ccc21 (stereo unspecified),7.75,> 10,7.93,> 10,
Cc1cccc(OCCCOc2ccc3c(c2)OCC3CC(=O)O)c1 (stereo unspecified),1.75,> 10,2.42,3.59,
CC(C)(C)c1cccc(OCCOc2ccc3c(c2)OCC3CC(=O)O)c1 (stereo unspecified),2.03,> 10,9.57,3.85,
O=C(O)C[C@@H]1COc2cc(OCCCOc3cccc(Cl)c3)ccc21,1.43,> 10,1.75,2.38,Activity [6]: 17.3%; Activity [7]: 7.6%; Activity [8]: 8.1%; Activity [9]: 18.6%; Activity [10]: Dose-dependent effect; Activity [11]: 1.1%
Cc1ccc(OCCCOc2ccc3c(c2)OCC3CC(=O)O)cc1 (stereo unspecified),1.81,> 10,1.95,7.62,
Cc1cc(OCCCOc2cccc(Cl)c2)ccc1OCC(=O)O,1.54,> 10,1.73,> 10,
O=C(O)CC1COc2cc(OCCCOc3cccc(Br)c3)ccc21 (stereo unspecified),1.67,> 10,2.37,3.45,
O=C(O)C[C@@H]1CCc2cc(OCCCOc3ccccc3)ccc21,> 10,> 10,0.17,> 10,
Cc1cc(OCCCS(C)(=O)=O)cc(C)c1-c1cccc(COc2ccc3c(c2)OC[C@H]3CC(=O)O)c1,,,,,Activity [12]: 13.1%; Activity [13]: -26.9%; Activity [14]: 20.2%
Cc1cc(OCCCOc2ccc(-c3ccccc3)cc2)ccc1OCC(=O)O,4.56,5.26,1.52,> 10,
